One data set deals with FGFR1 (Homo sapiens, UniProt P11362). The data set can be described thus: Kinase inhibition assay. As to conditions: for inhibition at 0.01 µM / inhibition at 0.1 µM / inhibition at 1 µM: read-out: FGFR1 inhibition rate (%). Format: biochemical.
The next data set has as its system SNU16 cancer cell lines. Put plainly: Cell proliferation assay. Format: cell-based.
Data set [1] can be described thus: Whole blood stability assay. It is filed as in vitro ADME, BALB/c nude mice. The settings on record: BALB/c nude, mouse, fresh whole blood. The method, boiled down: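 Fresh BALB/c nude mouse blood was prewarmed 10 min at 37 °C, then spiked with test compound from a DMSO working solution. Aliquots taken at 0, 0.5, 1, 2 and 5 h were quenched with acetonitrile, centrifuged, and the supernatant diluted in acetonitrile/water. Remaining parent was quantified by UPLC–MS/MS (MRM). GSH adduct was monitored in negative-mode MRM (product ion m/z 272). Triplicates.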

A further data set has as its system H1581 cells. The data set can be described thus: Cell proliferation assay, H1581. Format: cell-based. The settings on record: read-out: H1581 IC50; FGFR1 amplification.
Another data set relates to BaF3/TEL-KDR cell. Put plainly: Cell proliferation assay, BaF3/TEL-KDR. It is filed as cell-based. As to conditions: read-out: BaF3/TEL-KDR IC50.
In another data set the test system is BaF3/TEL-FGFR1 cell. Put plainly: Cell proliferation assay, BaF3/TEL-FGFR1. As to conditions: read-out: BaF3/TEL-FGFR1 IC50. Format: cell-based.
The test system of another data set is UMUC14 cells. Put plainly: Cell proliferation assay, UMUC14. It is filed as cell-based. As to conditions: read-out: UMUC14 IC50; FGFR3 mutation.
For a further data set, the system named is NCI-H1581 xenograft. Put plainly: In vivo antitumor activity, NCI-H1581 xenograft mouse model. Details: species or system nude mice (BALB/c). As to conditions: 12.5 mg/kg, 20 days.
In a further data set the test system is KG1 cells. The data set can be described thus: Cell proliferation assay, KG1. It is filed as cell-based. As to conditions: read-out: KG1 IC50; FGFR1OP2-FGFR1 (FGFR1-translocated).
[2] abbreviates: Homo sapiens, SNU-16, read-out: SNU16 IC50.

Where “and” joins values, the source holds several entries; their conditions need not be identical. Equal entries are not always repeated. Where two headings read alike, the source gives them in different places.

FGFR1, sequence (P11362 22-822): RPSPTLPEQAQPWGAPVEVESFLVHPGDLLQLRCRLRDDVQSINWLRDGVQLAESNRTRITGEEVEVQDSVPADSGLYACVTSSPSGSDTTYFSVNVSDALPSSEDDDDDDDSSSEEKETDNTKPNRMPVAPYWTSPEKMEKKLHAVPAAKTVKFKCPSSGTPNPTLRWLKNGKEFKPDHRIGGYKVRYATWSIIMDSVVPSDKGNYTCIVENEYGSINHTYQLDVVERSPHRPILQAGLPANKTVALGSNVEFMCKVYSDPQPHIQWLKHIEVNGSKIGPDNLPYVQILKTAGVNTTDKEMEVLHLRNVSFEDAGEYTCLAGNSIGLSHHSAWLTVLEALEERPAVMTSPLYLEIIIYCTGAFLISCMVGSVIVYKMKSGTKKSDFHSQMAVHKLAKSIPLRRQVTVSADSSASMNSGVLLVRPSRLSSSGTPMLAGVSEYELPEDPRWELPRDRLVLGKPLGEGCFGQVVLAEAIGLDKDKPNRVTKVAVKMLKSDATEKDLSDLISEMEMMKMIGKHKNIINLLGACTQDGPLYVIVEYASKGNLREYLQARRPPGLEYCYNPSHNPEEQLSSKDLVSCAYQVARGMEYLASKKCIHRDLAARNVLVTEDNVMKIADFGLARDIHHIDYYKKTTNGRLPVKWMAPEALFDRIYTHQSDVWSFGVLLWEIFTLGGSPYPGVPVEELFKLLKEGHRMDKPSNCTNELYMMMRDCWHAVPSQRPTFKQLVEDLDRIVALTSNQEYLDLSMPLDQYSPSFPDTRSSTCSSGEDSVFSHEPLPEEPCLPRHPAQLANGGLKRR

As for `Nc1n[nH]c(=O)c2nn(-c3ccccc3)c(-c3ccco3)c12` [Compound 6], at FGFR1, the inhibition at 0.01 µM worked out at 18.6%, the inhibition at 0.1 µM turned out to be 19.6% and the inhibition at 1 µM came to 22.9%.

`Nc1n[nH]c(=O)c2nn(-c3ccccc3)c(-c3ccccc3)c12` [Compound 7]: at FGFR1, the inhibition at 0.01 µM is 22.9%, the inhibition at 0.1 µM was 20.4% and the inhibition at 1 µM was 19.9%.

`COc1ccc2c(C)c(-c3c4c(N)n[nH]c(=O)c4nn3-c3ccccc3)oc2c1` [Compound 8d] returned an IC50 on FGFR1 of 0.0677 ± 0.0039 µM.

For `COc1ccc2oc(-c3c4c(N)n[nH]c(=O)c4nn3-c3ccccc3)c(C)c2c1` [Compound 8f], the IC50 on FGFR1 was 0.0775 ± 0.0147 µM.

For the compound `Cc1c(-c2c3c(N)n[nH]c(=O)c3nn2-c2ccccc2)oc2cc(Cl)ccc12` [Compound 8i], the inhibition at 1 µM in the data set on SNU16 cancer cell lines (Homo sapiens, SNU-16, read-out: SNU16 proliferation inhibition) came to 49.7%. Also, the inhibition at 0.1 µM on FGFR1 is 64.2%.

In turn, `Cc1c(-c2c3c(N)n[nH]c(=O)c3nn2-c2ccccc2)oc2ccc(Cl)cc12` [Compound 8j] had an IC50 against FGFR1 of 0.0564 ± 0.0158 µM.

Consider `Cc1c(-c2c3c(N)n[nH]c(=O)c3nn2-c2ccccc2)oc2ccc(Br)cc12` [Compound 8m], for which the IC50 in the data set with SNU16 cancer cell lines (setting [2]) was above 1 µM; against FGFR1 it was 0.0668 ± 0.0165 µM.

For the compound `Cc1c(-c2c3c(N)n[nH]c(=O)c3nn2-c2ccccc2)oc2c(Cl)cccc12` [Compound 8p], the inhibition at 0.1 µM on FGFR1 was 38.1%.

Turning to `CC(=O)Nc1ccc(-n2nc3c(=O)[nH]nc(N)c3c2-c2oc3ccc(C)cc3c2C)cc1` [Compound 9j], at FGFR1, the inhibition at 0.1 µM turned out to be 76.4%.

With `Cc1ccc2oc(-c3c4c(N)n[nH]c(=O)c4nn3-c3ccc(CNC(=O)OCc4ccccc4)cc3)c(C)c2c1` [Compound 9m], at FGFR1, the IC50 worked out at 0.0138 ± 0.0013 µM.

Regarding `CCC(=O)Nc1ccc(-n2nc3c(=O)[nH]nc(N)c3c2-c2oc3ccc(C)cc3c2C)cc1` [Compound 9o], the inhibition at 0.1 µM on FGFR1 was found to be 66.2%.

Turning to `Cc1ccc2oc(-c3c4c(N)n[nH]c(=O)c4nn3Cc3ccc([N+](=O)[O-])cc3)c(C)c2c1` [Compound 9w], on FGFR1, the inhibition at 0.1 µM is 16.9%.

Turning to `CCCCNc1cc(F)c(-n2nc3c(=O)[nH]nc(N)c3c2-c2oc3ccc(C)cc3c2C)c(F)c1` [Compound 9z], the IC50 with SNU16 cancer cell lines (setting [2]) was above 1 µM. The inhibition at 0.1 µM at FGFR1 was 73.9%.

Usually half-life stands for the time in which the quantity being followed falls by half. Consider `C/C=C/C(=O)Nc1ccc(-n2nc3c(=O)[nH]nc(N)c3c2-c2oc3ccc(C)cc3c2C)cc1` [Compound 10b], for which the half-life at 1 μmol/L in [1] is 71.2 h.

With `C=CC(=O)Nc1cccc(-n2nc3c(=O)[nH]nc(N)c3c2-c2oc3ccc(C)cc3c2C)c1` [Compound 10l], in the data set on SNU16 cancer cell lines (setting [2]), the IC50 is 0.66 ± 0.322 µM.

As for AZD4547, the IC50 with SNU16 cancer cell lines (read-out: SNU16 IC50, FGFR2 amplification SNU16 cell line) is 0.0037 µM and 0.005 µM; with H1581 cells, 0.0598 ± 0.0081 µM; in the data set on BaF3/TEL-KDR cell, 0.417 ± 0.01 µM; in the data set with BaF3/TEL-FGFR1 cell it was 0.0005 µM; in the data set on UMUC14 cells, 0.0064 ± 0.0013 µM; in the data set with KG1 cells, 0.0037 ± 0.0006 µM. In the data set with NCI-H1581 xenograft, the “TGI (tumor weight inhibition rate at the treatment endpoint)” value turned out to be 65.6%.
